Results published in the EternaBench riboswitch data.

System: MS2 coat protein
Assay: apparent Kd, MS2 coat protein; higher = weaker binding; RNA-MaP array; FMN 200 µM where present
How it was run: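 Stalled E. coli RNA polymerase transcribed the designs on Illumina sequencing-chip clusters. SNAP-549-labelled MS2 coat protein was titrated from 0.7 or 1.5 nM, doubling to 3 µM, without and then with constant ligand, in 100 mM Tris-HCl pH 7.5, 80 mM KCl, 4 mM MgCl2, BSA, DTT, yeast tRNA and Tween-20. Per-cluster binding curves were fitted to green signal normalised to red-channel RNA signal and control-cluster median Fmax. The apparent Kd is the median of the filtered fits.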

[1] = designed as: OFF switch for flavin mononucleotide, no ligand
[2] = ligand present: flavin mononucleotide, designed as: OFF switch for flavin mononucleotide
[3] = designed as: ON switch for flavin mononucleotide, no ligand
[4] = ligand present: flavin mononucleotide, designed as: ON switch for flavin mononucleotide

Sequence | apparent Kd [1] | apparent Kd [2] | apparent Kd [3] | apparent Kd [4]
CGGGAUCCGAAGGGCGAAAGCCCACAUGAGGAUCACCCAUGUAGAAGGCGGGCCGCAACGCGGCCCGAGGAUAUACAGGAUCCA | 17.9 nM | 37 nM |  | 
GUGUUACAUGAGGAUCACCCAUGUUGUUGUAGAUAAGGAUAUAUGGGAACGAGAGAAAUAAUAGAAGGUAUUAGGC |  |  | 71.2 nM | 67.7 nM
UUGCGCUGUCGAGAGGAUAUGCGGUGUUGGACAUGAGGAUCACCCAUGUUAGCGAUAGCUUUACGGUAGAAGGCUCUUCAGCUGC |  |  | 138 nM | 56.9 nM
GGGUUACAUGAGGAUCACCCAUGUGAGGAUAUGAUACUAUGUACUUCGGUACAUAGUAUCAGAAGGCACAUCCC | 36.5 nM | 72.7 nM |  | 
GUCGUGUGAGGAUAUGAUUUUUCGGCGGGAUUGCGACUGCUUCAGAAGGCACAUGAGGAUCACCCAUGUUUGUC | 10.6 nM | 21.2 nM |  | 
GAUUAACAUGAGGAUCACCCAUGUGAGGAUAUGGAAUGGCACAUUGUUUGAUUCCCGUCUAGAAGGCACAUCUU | 44.5 nM | 41.6 nM |  | 
CAGUACUGAGGAUAUACAUGAGGAUCACCCAUGUGUCCCAGCUAGGAAACUAGCAAAAGUAGAAGGCAGUACUG | 23.6 nM | 538 nM |  | 
GCACUGCAGCGGCGCACGAGACAUGAGGAUCACCCAUGUGACAGAAGGGACUUGUUAAAGGUAGGUCAGGAUAUGUCUUAAAAG |  |  | 219 nM | 65.8 nM
CGUGCGUAUGUGAGGAUAUGCUGGUCCUUGGCUCGGCAGAAGGCACAUGAGGAUCACCCAUGUGGUGUCGUACC | 21.9 nM | 58.6 nM |  | 
UUGUAGUGCGUAGGAUAUCAUUGAGGGUCACCCUGAGAAGGACGUGAGGACAUGAGGAUCACCCAUGUGGAUCACCCAUGUCAU | 305 nM | 462 nM |  | 
AAUUAUUUAUGAGGAUAUUGUGGUGAAACACCACAAGAAGGCAUGAUACACAUGAGGAUCACCCAUGUGAGCCUGAUGCUUAUG | 16.7 nM | 20.1 nM |  | 
AAUGGCGUGAUAACGCUAAUUACAACAUGAGGAUCACCCAUGUAGGAUAUCCUACCGAAAUGGUAGGAGAAGGACAAGCAAUGA | 30.4 nM | 23.5 nM |  | 
CAUGUCCUCACAGGAUAUGCUGGACUUUGUCCAGCAGAAGGGUGAUAACAUGAGGAUCACCCAUGUGGACAUGAUAUAUUUAAU |  |  | 111 nM | 568 nM
CUUUUACAUGAGGAUCACCCAUGUUCUGGCGGGUCAGGAUAUAGAUCGGAUGCGUUCUGUCUAGAAGGGACAUGUU |  |  | 67.3 nM | 38.1 nM
GUAGCACAUGAUUUACAUGAGGAUCACCCAUGUAACAUGGGUAAGGAUAUUGAUGUGAAGUUAAUCAAGAAGGUACUAUGCUAC |  |  | 9.65 nM | 6.35 nM
GUUGGGCCUCCCUCUCCACGUUCAACAUGAGGAUCACCCAUGUAGGAUAUCGUUUGUUUUUUUUACGAGAAGGGCGUACUUCCC | 8.99 nM | 8.06 nM |  | 
CGCCUCAGUUCAGGAUAUGUAUGGGUCUAACGAACAGAAGGGAACAUGAGGAUCACCCAUGUAAAUAGGGCCAAAGGCUAGAUC | 41.7 nM | 175 nM |  | 
ACAUGAGGAUCACCCAUGUGACCACAAUGGCUGAUAUAGAAACAGGAUAUUCGUGAAUAUCUAACGAAGAAGGGUUAUGACUGG | 77.8 nM | 85 nM |  | 
UGGACCAGUACAGGAUAUGGUGACGCACAUGAGGAUCACCCAUGUCCGCAGCGUGCUCAGCACGCCCAGAAGGGUACUGAUUCG |  |  | 718 nM | 76.4 nM
UCUACAUAGAUUCAUCAAUACAGUAAGGAUAUGAGAUACAUGAGGAUCACCCAUGUGCAUGUGGAUUAGAAGGUACAAUUAACU | 16.8 nM | 14.9 nM |  | 
UUCCUGUCAGGAUAUGACUAGAUGCACGAAAGUGUGUUUACUUAGAAGGGACAUGAGGAUCACCCAUGUAGUCC | 35.9 nM | 33.3 nM |  | 
UUUGUGUCAGGAUAUGAGUCGUAGAACAAUAGUACUACGUCUCAGAAGGGACAUGAGGAUCACCCAUGUGCCUC | 35.4 nM | 281 nM |  | 
GUUGGAUGAGGAUAUCGAGGUUAGUACAUGAGGAUCACCCAUGUUAUCCAGGUGUCGGUUCGAGAAGGCAUUGGAC | 32.6 nM | 114 nM |  | 
CCACCAAUCGAGAAGGGCCCAUGUGCUACAUCGGCAGGAUAUCGACAUGAGGAUCACCCAUGUUGGCGAUCCUUUUUGGCGGAC | 176 nM | 35.9 nM |  | 

Sequence | apparent Kd [1] | apparent Kd [2] | apparent Kd [3] | apparent Kd [4]
AAUAACAGAGGAUAUACUGUUUUAUGUGUUUAUUGUUUUGAACAUGAGGAUCACCCAUGUAGAAGGCUGAAUGA | 26.1 nM | 26.2 nM |  | 
GCCGGAUUUGUGAGGAUAUACCUAUGGAUACAUAGGUAGAAGGCACAUGAGGAUCACCCAUGUACCUCACCGGC | 16.7 nM | 69.2 nM |  | 
AAUUGACACGUAGGAUAUCGAACUAUUUUAACACGAGAAGGACGUACAUGAGGAUCACCCAUGUUUAAUGGAGUAGAUAAGUUG | 154 nM | 290 nM |  | 
CUUCUGUGAGGAUAUGUUAGCUCCCAGCAAGUCGCUGAGAGACAGAAGGCACAUGAGGAUCACCCAUGUGGGCG | 35.1 nM | 177 nM |  | 
AAAGUUGGUAGGCCCUCGGAACAUGAGGAUCACCCAUGUAAGGAGGAUAUGCCCGGUACCCGCUGGCAGAAGGCCUUAUAAGAA | 28.2 nM | 239 nM |  | 
AGGCGAGUAGGAUAUGCGUUUUUACGGGAAAGCUGGAUGGUACAUGAGGAUCACCCAUGUAGAAGGGCUCUGAA | 23.4 nM | 21.8 nM |  | 
AUCAGCUCGACAGGAUAUACGUCACUGCGUCAGCAGUGUGGUAAGAUCACAUGAGGAUCACCCAUGUAGAAGGGACGAGCUGAU | 12.1 nM | 56.2 nM |  | 
CGAUGACAAAGUCAUCGAUAACGAACAUGAGGAUCACCCAUGUAGGAUAUGCUACUCAAAGAGUAGCAGAAGGACAUGUGUCUU | 31.7 nM | 154 nM |  | 
UAGUUACAUGAGGAUCACCCAUGUGAGGAUAUGAGUCAGUCACGGUGACGUGGCUGACUCAGAAGGCACUAUGG | 198 nM | 154 nM |  | 
GGAUGACAAAGUCAUCCAAUACGACAUGAGGAUCACCCAUGUUAGGAUAUGCUACUCAAAGAGUAGCAGAAGGACAUGUGCCUU | 23.7 nM | 33.4 nM |  | 
GUAGAGUAAGGAUAUACUGAAUAGGAUAGAAUGGUUAGAAAGUAGAAGGUACAUGAGGAUCACCCAUGUAAUGU | 20.3 nM | 19.7 nM |  | 
UUUACUAACGAAGGAUAUGGUUACAUGAGGAUCACCCAUGUAUGUAUAUUGAUCUAGUAUUUUAACCAGAAGGUCGUGAUUUUU | 31.6 nM | 45.3 nM |  | 
GUUUCACAUGAGGAUCACCCAUGUGAGGAUAUGGUUUCGCUGGCCGUAGCCAGUGGAACCAGAAGGCGCGUGAU | 60.7 nM | 71.1 nM |  | 
AGCGCCAUCGUGAGAUGGCGUAUUACAUGAGGAUCACCCAUGUAGGAUAUCGAUUGCUUUGCAGUCGAGAAGGGCAUGUCCUAG | 35.8 nM | 42.7 nM |  | 
UGGUACUAGGGAGGAUAUGGGAAGAUACAUGAGGAUCACCCAUGUUUAAGAAUGCCGAGAGGCAACUAGAAGGCCCUAGUACCC |  |  | 430 nM | 19.1 nM
UUAAAUCAUGUAGGAUAUGCAUGGCGAAGCUACGCAGAAGGACAUGAGGAUCACCCAUGUGCUAGCUACCGAGUUCGGUGGCAA | 71.3 nM | 283 nM |  | 
AACAGUAGAGGAUAUACAUGAGGAUCACCCAUGUGAUAUUUACGUGGCGUACCACGAAGUAGAAGGCUACUGGA | 30.7 nM | 265 nM |  | 
AACGCGUCAGGAUAUGCCAUAAAUUACGUAGUACGACCAUAGUAGAAGGGACAUGAGGAUCACCCAUGUGGGUA | 177 nM | 137 nM |  | 
CUCUUGUUAGGAUAUCAAACCAGUGACGGAACCACUGGAAGUGAGAAGGGACAUGAGGAUCACCCAUGUAAGAA | 55.6 nM | 113 nM |  | 
AAUAUAAAGAGCUGGACCUUAAUAACAUGAGGAUCACCCAUGUAGGAUAUCAGCACGAUAAGUGCUGAGAAGGACAUCCAGCUC | 14.4 nM | 15.1 nM |  | 
GGGUGAUCAGGAUAUACAGAAAUGCGAAAGCAUUUCUGUAAACAUGAGGAUCACCCAUGUAGAAGGAAACUUCA | 17.9 nM | 13.8 nM |  | 
AGCUAGCUAGGAUAUGCGUAAAUGUCGAAAGACGUAUUGGGACAUGAGGAUCACCCAUGUAGAAGGAGCUAGCA | 29.1 nM | 54.5 nM |  | 
GUUGUUUCUGAGGAUAUUAUUUUUUUCGAUUGAUAAGAAGGCAGUACAUGAGGAUCACCCAUGUGGGUUGUUUG | 54.5 nM | 164 nM |  | 
UCAUAUUUACAAGGAUAUCAAUAUAAUAUAAUACCAACAUGAGGAUCACCCAUGUAUUAGCGUAAUGAGAAGGUGUAUUGUCGG |  |  | 51.2 nM | 41.4 nM
